In brackets after ≈: the same amount, converted by molar mass.
Assays:
Type in all cases: functional
[1] = system: Prevotella melaninogenica; assay: Antimicrobial activity against Prevotella melaninogenica under anaerobic conditions after 44 hrs by CLSI-M11-47 protocol based agar dilution method
Summary of the method: (§1)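 Clinical isolates were stored at −70°C in 20% skim milk and identified phenotypically or by partial 16S rRNA sequencing. Each strain was subcultured twice from frozen stock. Cell paste from 48-h cultures was suspended in brucella broth to a 0.5 McFarland standard. About 10^5 CFU per spot were applied by Steers replicator to agar dilution plates prepared on the day of testing. Plates were incubated 44 h at 37°C in an anaerobic chamber. MIC was taken as the lowest concentration giving complete inhibition or marked reduction of growth versus the drug-free control.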

Clostridium perfringens = assay: Antimicrobial activity against Clostridium perfringens under anaerobic conditions after 44 hrs by CLSI-M11-47 protocol based agar dilution method
Eubacterium cylindroides = assay: Antimicrobial activity against Eubacterium cylindroides under anaerobic conditions after 44 hrs by CLSI-M11-47 protocol based agar dilution method; settings: Faecalitalea cylindroides
Summary of the method: (§2)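 Reference agar dilution per CLSI M11-A7 with plates made on test day. Clinical isolates were stored at −70°C in 20% skim milk, subcultured twice, and 48-h cell paste was suspended in brucella broth to 0.5 McFarland. About 10^5 CFU/spot was applied with a Steers replicator. Plates were incubated 44 h at 37°C anaerobically. MIC was the lowest concentration giving complete inhibition or marked growth reduction versus the drug-free control.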

Parabacteroides merdae = assay: Antimicrobial activity against Bacteroides merdae under anaerobic conditions after 44 hrs by CLSI-M11-47 protocol based agar dilution method; summary of the method: as §2
Phocaeicola vulgatus = assay: Antimicrobial activity against Bacteroides vulgatus under anaerobic conditions after 44 hrs by CLSI-M11-47 protocol based agar dilution method; summary of the method: as §2
Thomasclavelia ramosa = assay: Antimicrobial activity against Clostridium ramosum under anaerobic conditions after 44 hrs by CLSI-M11-47 protocol based agar dilution method; summary of the method: as §2
Bacteroides fragilis [2] = assay: Antimicrobial activity against Bacteroides fragilis under anaerobic conditions after 44 hrs by CLSI-M11-47 protocol based agar dilution method; summary of the method: as §2
Eubacterium limosum = assay: Antimicrobial activity against Eubacterium limosum under anaerobic conditions after 44 hrs by CLSI-M11-47 protocol based agar dilution method; summary of the method: as §2
[3] = system: Peptostreptococcus anaerobius; assay: Antimicrobial activity against Peptostreptococcus anaerobius under anaerobic conditions after 44 hrs by CLSI-M11-47 protocol based agar dilution method; summary of the method: as §1
Prevotella disiens = assay: Antimicrobial activity against Prevotella disiens under anaerobic conditions after 44 hrs by CLSI-M11-47 protocol based agar dilution method; summary of the method: as §1
Clostridium symbiosum = assay: Antimicrobial activity against Clostridium symbiosum under anaerobic conditions after 44 hrs by CLSI-M11-47 protocol based agar dilution method; summary of the method: as §2
Anaerococcus tetradius = assay: Antimicrobial activity against Anaerococcus tetradius under anaerobic conditions after 44 hrs by CLSI-M11-47 protocol based agar dilution method; summary of the method: as §2
Bacteroides uniformis = assay: Antimicrobial activity against Bacteroides uniformis under anaerobic conditions after 44 hrs by CLSI-M11-47 protocol based agar dilution method; summary of the method: as §2
Clostridioides difficile = assay: Antimicrobial activity against Clostridium difficile under anaerobic conditions after 44 hrs by CLSI-M11-47 protocol based agar dilution method; summary of the method: as §2
Actinomyces israelii = assay: Antimicrobial activity against Actinomyces israelii under anaerobic conditions after 44 hrs by CLSI-M11-47 protocol based agar dilution method; summary of the method: as §2
Prevotella bergensis = assay: Antimicrobial activity against Prevotella bergensis under anaerobic conditions after 44 hrs by CLSI-M11-47 protocol based agar dilution method; settings: Hallella bergensis; summary of the method: as §1
Solobacterium moorei = assay: Antimicrobial activity against Solobacterium moorei under anaerobic conditions after 44 hrs by CLSI-M11-47 protocol based agar dilution method; summary of the method: as §1
Fusobacterium mortiferum = assay: Antimicrobial activity against Fusobacterium mortiferum under anaerobic conditions after 44 hrs by CLSI-M11-47 protocol based agar dilution method; summary of the method: as §2
Lacticaseibacillus casei = assay: Antimicrobial activity against Lactobacillus casei under anaerobic conditions after 44 hrs by CLSI-M11-47 protocol based agar dilution method; summary of the method: as §1
[4] = system: Fusobacterium necrophorum; assay: Antimicrobial activity against Fusobacterium necrophorum under anaerobic conditions after 44 hrs by CLSI-M11-47 protocol based agar dilution method; summary of the method: as §2
Bacteroides fragilis [5] = assay: Antimicrobial activity against Bacteroides fragilis spp. under anaerobic conditions after 44 hrs by CLSI-M11-47 protocol based agar dilution method; summary of the method: as §2

Structure (SMILES): CO/N=C(\C(=O)N[C@@H]1C(=O)N2C(C(=O)O)=C(CSc3nc(=O)c(O)nn3C)CS[C@H]12)c1csc(N)n1 [CEFTRIAXONE]
- MIC50 [1]: 2 µg/mL (≈ 3.61 µM)
- MIC90 [1]: 32 µg/mL (≈ 57.7 µM)
- MIC50 (Clostridium perfringens): 0.5 µg/mL (≈ 0.902 µM)
- MIC90 (Clostridium perfringens): 2 µg/mL (≈ 3.61 µM)
- MIC50 (Eubacterium cylindroides): 0.5 µg/mL (≈ 0.902 µM)
- MIC90 (Eubacterium cylindroides): 2 µg/mL (≈ 3.61 µM)
- MIC50 (Parabacteroides merdae): > 64 µg/mL
- MIC90 (Parabacteroides merdae): > 64 µg/mL
- MIC50 (Phocaeicola vulgatus): > 64 µg/mL
- MIC90 (Phocaeicola vulgatus): > 64 µg/mL
- MIC50 (Thomasclavelia ramosa): 0.25 µg/mL (≈ 0.451 µM)
- MIC90 (Thomasclavelia ramosa): 0.5 µg/mL (≈ 0.902 µM)
- MIC50 (Bacteroides fragilis [2]): 32 µg/mL (≈ 57.7 µM)
- MIC90 (Bacteroides fragilis [2]): 64 µg/mL (≈ 115 µM)
- MIC50 (Eubacterium limosum): 0.5 µg/mL (≈ 0.902 µM)
- MIC90 (Eubacterium limosum): 2 µg/mL (≈ 3.61 µM)
- MIC50 [3]: 2 µg/mL (≈ 3.61 µM)
- MIC90 [3]: 8 µg/mL (≈ 14.4 µM)
- MIC50 (Prevotella disiens): 1 µg/mL (≈ 1.8 µM)
- MIC90 (Prevotella disiens): 8 µg/mL (≈ 14.4 µM)
- MIC50 (Clostridium symbiosum): 2 µg/mL (≈ 3.61 µM)
- MIC90 (Clostridium symbiosum): 64 µg/mL (≈ 115 µM)
- MIC50 (Anaerococcus tetradius): 0.25 µg/mL (≈ 0.451 µM)
- MIC90 (Anaerococcus tetradius): 0.5 µg/mL (≈ 0.902 µM)
- MIC50 (Bacteroides uniformis): > 64 µg/mL
- MIC90 (Bacteroides uniformis): > 64 µg/mL
- MIC50 (Clostridioides difficile): 2 µg/mL (≈ 3.61 µM)
- MIC90 (Clostridioides difficile): 64 µg/mL (≈ 115 µM)
- MIC50 (Actinomyces israelii): 0.125 µg/mL (≈ 0.225 µM)
- MIC90 (Actinomyces israelii): 0.5 µg/mL (≈ 0.902 µM)
- MIC50 (Prevotella bergensis): 1 µg/mL (≈ 1.8 µM)
- MIC90 (Prevotella bergensis): 8 µg/mL (≈ 14.4 µM)
- MIC50 (Solobacterium moorei): 0.5 µg/mL (≈ 0.902 µM)
- MIC90 (Solobacterium moorei): 2 µg/mL (≈ 3.61 µM)
- MIC50 (Fusobacterium mortiferum): > 64 µg/mL
- MIC90 (Fusobacterium mortiferum): > 64 µg/mL
- MIC50 (Lacticaseibacillus casei): 32 µg/mL (≈ 57.7 µM)
- MIC90 (Lacticaseibacillus casei): 64 µg/mL (≈ 115 µM)
- MIC50 [4]: 0.015 µg/mL (≈ 0.027 µM)
- MIC90 [4]: 0.03 µg/mL (≈ 0.0541 µM)
- MIC50 (Bacteroides fragilis [5]): > 64 µg/mL
- MIC90 (Bacteroides fragilis [5]): > 64 µg/mL

Structure (SMILES): CCC[C@@H]1C[C@@H](C(=O)N[C@@H]([C@H]2O[C@H](SC)[C@H](O)[C@@H](O)[C@H]2O)[C@H](C)Cl)N(C)C1 [CLINDAMYCIN]
- MIC50 [1]: ≤ 0.03 µg/mL
- MIC90 [1]: > 128 µg/mL
- MIC50 (Clostridium perfringens): 0.25 µg/mL (≈ 0.588 µM)
- MIC90 (Clostridium perfringens): 1 µg/mL (≈ 2.35 µM)
- MIC50 (Eubacterium cylindroides): 0.06 µg/mL (≈ 0.141 µM)
- MIC90 (Eubacterium cylindroides): 2 µg/mL (≈ 4.71 µM)
- MIC50 (Parabacteroides merdae): 4 µg/mL (≈ 9.41 µM)
- MIC90 (Parabacteroides merdae): > 128 µg/mL
- MIC50 (Phocaeicola vulgatus): 4 µg/mL (≈ 9.41 µM)
- MIC90 (Phocaeicola vulgatus): > 128 µg/mL
- MIC50 (Thomasclavelia ramosa): 4 µg/mL (≈ 9.41 µM)
- MIC90 (Thomasclavelia ramosa): 8 µg/mL (≈ 18.8 µM)
- MIC50 (Bacteroides fragilis [2]): 1 µg/mL (≈ 2.35 µM)
- MIC90 (Bacteroides fragilis [2]): 128 µg/mL (≈ 301 µM)
- MIC50 (Eubacterium limosum): 0.06 µg/mL (≈ 0.141 µM)
- MIC90 (Eubacterium limosum): 2 µg/mL (≈ 4.71 µM)
- MIC50 [3]: ≤ 0.03 µg/mL
- MIC90 [3]: 0.25 µg/mL (≈ 0.588 µM)
- MIC50 (Prevotella disiens): ≤ 0.03 µg/mL
- MIC90 (Prevotella disiens): 128 µg/mL (≈ 301 µM)
- MIC50 (Clostridium symbiosum): 2 µg/mL (≈ 4.71 µM)
- MIC90 (Clostridium symbiosum): 128 µg/mL (≈ 301 µM)
- MIC50 (Anaerococcus tetradius): 0.5 µg/mL (≈ 1.18 µM)
- MIC90 (Anaerococcus tetradius): 128 µg/mL (≈ 301 µM)
- MIC50 (Bacteroides uniformis): 4 µg/mL (≈ 9.41 µM)
- MIC90 (Bacteroides uniformis): > 128 µg/mL
- MIC50 (Clostridioides difficile): 2 µg/mL (≈ 4.71 µM)
- MIC90 (Clostridioides difficile): 128 µg/mL (≈ 301 µM)
- MIC50 (Actinomyces israelii): 0.06 µg/mL (≈ 0.141 µM)
- MIC90 (Actinomyces israelii): 128 µg/mL (≈ 301 µM)
- MIC50 (Prevotella bergensis): ≤ 0.03 µg/mL
- MIC90 (Prevotella bergensis): 128 µg/mL (≈ 301 µM)
- MIC50 (Solobacterium moorei): 0.06 µg/mL (≈ 0.141 µM)
- MIC90 (Solobacterium moorei): 2 µg/mL (≈ 4.71 µM)
- MIC50 (Fusobacterium mortiferum): 0.06 µg/mL (≈ 0.141 µM)
- MIC90 (Fusobacterium mortiferum): 1 µg/mL (≈ 2.35 µM)
- MIC50 (Lacticaseibacillus casei): 1 µg/mL (≈ 2.35 µM)
- MIC90 (Lacticaseibacillus casei): 2 µg/mL (≈ 4.71 µM)
- MIC50 [4]: ≤ 0.03 µg/mL
- MIC90 [4]: 0.06 µg/mL (≈ 0.141 µM)
- MIC50 (Bacteroides fragilis [5]): 4 µg/mL (≈ 9.41 µM)
- MIC90 (Bacteroides fragilis [5]): > 128 µg/mL
